Data from ChEMBL document CHEMBL1123557, “N-substituted 1,2,3,4,4a,5,6,10b-octahydrobenzo[f]quinolines and 3-phenylpiperidines: effects on central dopamine and sigma receptors” (J Med Chem, 1987).
Calls of active or inactive are those of the source. The calls are words filed in the database; no cut-off is given here.

What was measured:
D(2) dopamine receptor [1] = biological target: T1, D(2) dopamine receptor (Rattus norvegicus, UniProt P61169); assay: Binding affinity against Dopamine receptor D2 using [3H]spiperone as radioligand
T1 sequence (P61169 whole entry): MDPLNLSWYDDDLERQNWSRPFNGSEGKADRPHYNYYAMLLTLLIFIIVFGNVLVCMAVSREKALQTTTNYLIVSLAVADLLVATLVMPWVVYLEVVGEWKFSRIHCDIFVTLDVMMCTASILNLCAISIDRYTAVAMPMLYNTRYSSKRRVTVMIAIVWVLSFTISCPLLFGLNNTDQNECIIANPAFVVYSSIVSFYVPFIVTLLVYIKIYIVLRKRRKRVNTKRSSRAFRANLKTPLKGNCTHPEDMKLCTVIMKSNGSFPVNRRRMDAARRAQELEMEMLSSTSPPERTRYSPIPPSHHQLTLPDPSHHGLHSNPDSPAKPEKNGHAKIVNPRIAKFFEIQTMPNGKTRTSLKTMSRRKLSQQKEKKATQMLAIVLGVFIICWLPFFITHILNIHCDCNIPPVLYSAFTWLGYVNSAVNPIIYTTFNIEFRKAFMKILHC
Method in brief: (§1)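 Rat striatal membranes (male Sprague-Dawley, 150–250 g), washed three times in 50 mM Tris-HCl pH 7.7. 0.2–0.4 nM [3H]spiperone with 100 mM NaCl and 3 mM MgCl2, about 2 mg tissue, 15 min at 37 °C. Nonspecific binding defined with 1 μM haloperidol. Bound ligand collected by filtration onto PEI-treated glass fiber filters and counted by scintillation. Competition curves fitted iteratively.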

Rattus norvegicus [2] = assay: post-synaptic dopaminergic effect was assessed by the increase in locomotor activity at 30 min time interval by 3.1 umol/kg dosage administration; type: functional
[3] = biological target: Sigma non-opioid intracellular receptor 1 (Rattus norvegicus, UniProt Q9R0C9); assay: In vitro for binding affinity against sigma receptor using [3H](+)-3-PPP as radioligand
Sequence of Sigma non-opioid intracellular receptor 1 (Q9R0C9 whole entry): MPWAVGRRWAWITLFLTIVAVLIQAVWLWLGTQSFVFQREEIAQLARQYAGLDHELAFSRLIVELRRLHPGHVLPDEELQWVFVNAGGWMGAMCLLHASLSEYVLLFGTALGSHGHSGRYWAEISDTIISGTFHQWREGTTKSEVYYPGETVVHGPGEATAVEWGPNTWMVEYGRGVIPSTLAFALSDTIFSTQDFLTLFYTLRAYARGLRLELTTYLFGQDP
Method in brief: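 Whole rat brain membranes (male Sprague-Dawley) in 50 mM Tris-HCl pH 8.0. Nonspecific binding defined with 1 μM haloperidol. Rapid filtration onto PEI-treated glass fiber filters, scintillation counting. IC50 from iterative curve fitting.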

Rattus norvegicus [4] = species on record: Rattus norvegicus; assay: Effective dose required for DOPA accumulation (presynaptic dopaminergic effect) in rat; I is inactive; type: functional, organism-based
Method in brief: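 Male Sprague-Dawley rats (200–300 g); drug in saline given sc. DOPA measured by HPLC with electrochemical detection in each brain area. Dose-response curves used four to six dose levels per substance and area.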

Rattus norvegicus [5] = assay: post-synaptic dopaminergic effect was assessed by the increase in locomotor activity at 30 min time interval by 53 umol/kg dosage administration; type: functional
[6] = biological target: D(2) dopamine receptor (Rattus norvegicus) (UniProt P61169); assay: Tested in vivo for binding affinity against Dopamine receptor D2 using nonradiolabeled 5,6-di-n-Pr-ADTN; type: organism-based; parameters: concentration or dose not given beside the values
Sequence of D(2) dopamine receptor (Rattus norvegicus) (P61169 whole entry): as the sequence (P61169 whole entry) above

Rattus norvegicus [7] = assay: post-synaptic dopaminergic effect was assessed by the increase in locomotor activity at 30 min time interval by 14 umol/kg dosage administration; type: functional
Rattus norvegicus [8] = assay: post-synaptic dopaminergic effect was assessed by the increase in locomotor activity at 30 min time interval by 13 umol/kg dosage administration; type: functional
Rattus norvegicus [9] = assay: post-synaptic dopaminergic effect was assessed by the increase in locomotor activity at 30 min time interval by 265 umol/kg dosage administration; type: functional
Rattus norvegicus [10] = assay: post-synaptic dopaminergic effect was assessed by the increase in locomotor activity at 30 min time interval by 100 umol/kg dosage administration; type: functional
Rattus norvegicus [11] = assay: post-synaptic dopaminergic effect was assessed by the increase in locomotor activity at 30 min time interval by 106 umol/kg dosage administration; type: functional
[12] = test system: Dopamine D2 receptor (Rattus norvegicus); assay: Effective dose required for DOPA accumulation (presynaptic dopaminergic effect) in rat
Rattus norvegicus [13] = assay: post-synaptic dopaminergic effect was assessed by the increase in locomotor activity at 30 min time interval by 1.06 umol/kg dosage administration; type: functional
Rattus norvegicus [14] = assay: post-synaptic dopaminergic effect was assessed by the increase in locomotor activity at 30 min time interval by 25 umol/kg dosage administration; type: functional
D(2) dopamine receptor [15] = biological target: T1, D(2) dopamine receptor; assay: Compound was tested in vivo for binding affinity against D2 receptor using nonradiolabeled 5,6-di-n-Pr-ADTN; type: organism-based
Rattus norvegicus [16] = assay: post-synaptic dopaminergic effect was assessed by the increase in locomotor activity at 30 min time interval by 50 umol/kg dosage administration; type: functional
D(2) dopamine receptor [17] = biological target: T1, D(2) dopamine receptor; assay: Compound was tested in vitro for binding affinity against Dopamine receptor D2 using [3H]-spiperone as radioligand; method in brief: as §1
Rattus norvegicus [18] = assay: post-synaptic dopaminergic effect was assessed by the increase in locomotor activity at 30 min time interval by 10.6 umol/kg dosage administration; type: functional
Rattus norvegicus [19] = assay: post-synaptic dopaminergic effect was assessed by the increase in locomotor activity at 30 min time interval by 213 umol/kg dosage administration; type: functional

CCCN1CCC[C@@H]2c3cccc(O)c3CC[C@@H]21
IC50 (D(2) dopamine receptor [1]): 160 nM
Accumulated counts (Rattus norvegicus [2]): 59
IC50 [3]: 48 nM

Oc1cccc2c1CC[C@H]1NCCC[C@H]21
IC50 (D(2) dopamine receptor [1]): 1550 nM
IC50 [3]: 2370 nM

CCCN1CCCC(c2ccc(O)cc2)C1 (stereo not given)
IC50 (D(2) dopamine receptor [1]): 13000 nM
ED50 (Rattus norvegicus [4]): inactive
IC50 [3]: 276 nM

CCCN1CCC[C@H]2c3cccc(O)c3CC[C@H]21
IC50 (D(2) dopamine receptor [1]): > 100000 nM
ED50 (Rattus norvegicus [4]): inactive
IC50 [3]: 197 nM

CC(C)N1CCC[C@H](c2cccc(O)c2)C1
IC50 (D(2) dopamine receptor [1]): 12100 nM
Accumulated counts (Rattus norvegicus [5]): 49
IC50 [3]: 247 nM

CCCN1CCC[C@H]2c3cccc(O)c3CC[C@@H]21
IC50 (D(2) dopamine receptor [1]): 34 nM
Accumulated counts (Rattus norvegicus [2]): 78
IC50 [3]: 438 nM

CCCCN1CCC[C@H](c2cccc(O)c2)C1
Control [6]: 74%
IC50 (D(2) dopamine receptor [1]): 2670 nM
Accumulated counts (Rattus norvegicus [7]): 180
IC50 [3]: 9 nM

CCCCN1CCC[C@@H](c2cccc(O)c2)C1
Control [6]: 43%
IC50 (D(2) dopamine receptor [1]): 275 nM
Accumulated counts (Rattus norvegicus [5]): 63
IC50 [3]: 31 nM

Oc1cccc2c1CC[C@@H]1NCCC[C@@H]21
IC50 (D(2) dopamine receptor [1]): 92 nM
IC50 [3]: 3610 nM

Oc1cccc([C@H]2CCCN(CCc3ccccc3)C2)c1
IC50 (D(2) dopamine receptor [1]): 1240 nM
Accumulated counts (Rattus norvegicus [7]): 26
IC50 [3]: 8 nM

CCCN1CCC[C@H](c2cccc(O)c2)C1
Control [6]: 84%
Accumulated counts (Rattus norvegicus [8]): 78

Oc1cccc([C@H]2CCCNC2)c1
IC50 (D(2) dopamine receptor [1]): 435 nM
Accumulated counts (Rattus norvegicus [9]): 47
IC50 [3]: 4570 nM

CN1CCCC(c2cccc(O)c2)C1 (stereo not given)
IC50 (D(2) dopamine receptor [1]): 1950 nM
Accumulated counts (Rattus norvegicus [10]): 36
IC50 [3]: 1910 nM

CCCN1CCC[C@@H]2c3cccc(O)c3CC[C@@H]21 (racemic) [listing 1 of 2 here]
IC50 (D(2) dopamine receptor [1]): 2100 nM
IC50 [3]: 416 nM

Oc1cccc2c1CCC1NCCCC21 (racemic)
IC50 (D(2) dopamine receptor [1]): 7500 nM
ED50 (Rattus norvegicus [4]): inactive
Accumulated counts (Rattus norvegicus [11]): 10
IC50 [3]: 14900 nM

CCCCN1CCCC2c3cccc(O)c3CCC21 (racemic)
Control [6]: 57%
IC50 (D(2) dopamine receptor [1]): 38 nM
Accumulated counts (Rattus norvegicus [2]): 196
IC50 [3]: 23 nM
ED50 [12]: 0.08 µmol/kg

CCN1CCCC2c3cc(O)ccc3CCC21 (racemic)
Control [6]: 57%
IC50 (D(2) dopamine receptor [1]): 110 nM
Accumulated counts (Rattus norvegicus [13]): 47
IC50 [3]: 70 nM
ED50 [12]: 0.017 µmol/kg

CCCN1CCCC2c3c(O)cccc3CCC21 (racemic)
IC50 (D(2) dopamine receptor [1]): 61800 nM
ED50 (Rattus norvegicus [4]): inactive
IC50 [3]: 1930 nM

CN1CCCC2c3cc(O)ccc3CCC21 (racemic)
Control [6]: 57%
IC50 (D(2) dopamine receptor [1]): 265 nM
Accumulated counts (Rattus norvegicus [11]): 60
IC50 [3]: 221 nM
ED50 [12]: 0.4 µmol/kg

CN1CCCC2c3cccc(O)c3CCC21 (racemic)
Control [6]: 33%
IC50 (D(2) dopamine receptor [1]): 114 nM
Accumulated counts (Rattus norvegicus [10]): 40
IC50 [3]: 610 nM

Oc1ccc2c(c1)C1CCCN(CCc3ccccc3)C1CC2 (racemic)
IC50 (D(2) dopamine receptor [1]): 990 nM
ED50 (Rattus norvegicus [4]): inactive
Accumulated counts (Rattus norvegicus [14]): 72
IC50 [3]: 27 nM

CCCN1CCCC2c3cccc(O)c3CCC21 (racemic)
IC50 (D(2) dopamine receptor [15]): 63 nM
Accumulated counts (Rattus norvegicus [2]): 163

CCN1CCCC2c3cccc(O)c3CCC21 (racemic)
Control [6]: 54%
IC50 (D(2) dopamine receptor [1]): 102 nM
Accumulated counts (Rattus norvegicus [2]): 19
IC50 [3]: 236 nM

CCCCN1CCCC2c3cc(OC)ccc3CCC21 (racemic)
IC50 (D(2) dopamine receptor [1]): 3840 nM
ED50 (Rattus norvegicus [4]): inactive
IC50 [3]: 5 nM
Accumulated counts (Rattus norvegicus [16]): 135

COc1ccc2c(c1)C1CCCN(Cc3ccccc3)C1CC2 (racemic)
IC50 (D(2) dopamine receptor [1]): 5520 nM
ED50 (Rattus norvegicus [4]): inactive
Accumulated counts (Rattus norvegicus [16]): 21

Oc1ccc2c(c1)C1CCCN(Cc3ccccc3)C1CC2 (racemic)
IC50 (D(2) dopamine receptor [1]): 3440 nM
ED50 (Rattus norvegicus [4]): inactive
IC50 [3]: 11 nM
Accumulated counts (Rattus norvegicus [16]): 78

COc1ccc2c(c1)C1CCCN(CCc3ccccc3)C1CC2 (racemic)
IC50 (D(2) dopamine receptor [1]): 435 nM
IC50 [3]: 14 nM

Oc1cccc2c1CCC1C2CCCN1CCc1ccccc1 (racemic)
Control [6]: 67%
IC50 (D(2) dopamine receptor [1]): 6 nM
Accumulated counts (Rattus norvegicus [14]): 143
IC50 [3]: 65 nM
ED50 [12]: 0.043 µmol/kg

CCCN1CCC[C@@H]2c3cccc(O)c3CC[C@@H]21 (racemic) [listing 2 of 2 here]
ED50 (Rattus norvegicus [4]): inactive

CCCN1CCCC2c3ccc(O)cc3CCC21 (racemic; 17)
IC50 (D(2) dopamine receptor [1]): 730 nM
IC50 [3]: 10 nM

Oc1ccc2c(c1)C1CCCNC1CC2 (racemic; 18) [listing 1 of 2 here]
IC50 (D(2) dopamine receptor [1]): 895 nM
Accumulated counts (Rattus norvegicus [11]): 10
IC50 [3]: 1940 nM

Oc1ccc2c(c1)C1CCCNC1CC2 (racemic; 18) [listing 2 of 2 here]
Control [6]: 90%

CCCN1CCCC2c3cc(O)ccc3CCC21 (racemic; 21) [listing 1 of 2 here]
IC50 (D(2) dopamine receptor [1]): 101 nM
Accumulated counts (Rattus norvegicus [13]): 188
IC50 [3]: 19 nM

CCCN1CCCC2c3cc(O)ccc3CCC21 (racemic; 21) [listing 2 of 2 here]
Control [6]: 68%
ED50 [12]: 0.008 µmol/kg

CCCCN1CCCC2c3cc(O)ccc3CCC21 (racemic; 23) [listing 1 of 2 here]
IC50 (D(2) dopamine receptor [1]): 2990 nM
IC50 [3]: 10 nM
Accumulated counts (Rattus norvegicus [16]): 75

CCCCN1CCCC2c3cc(O)ccc3CCC21 (racemic; 23) [listing 2 of 2 here]
ED50 (Rattus norvegicus [4]): inactive

CCCN1CCCC2c3ccc(O)cc3CCC21 (racemic; 30) [listing 1 of 2 here]
IC50 (D(2) dopamine receptor [1]): 13000 nM
IC50 [3]: 40 nM

CCCN1CCCC2c3ccc(O)cc3CCC21 (racemic; 30) [listing 2 of 2 here]
ED50 (Rattus norvegicus [4]): inactive

Oc1ccc2c(c1)C1CCCNC1CC2 (racemic; 31) [listing 1 of 2 here]
IC50 (D(2) dopamine receptor [1]): 30400 nM
IC50 [3]: 11600 nM

Oc1ccc2c(c1)C1CCCNC1CC2 (racemic; 31) [listing 2 of 2 here]
ED50 (Rattus norvegicus [4]): inactive

CCCN1CCCC2c3cc(O)ccc3CCC21 (racemic; 32) [listing 1 of 2 here]
IC50 (D(2) dopamine receptor [1]): 6700 nM
IC50 [3]: 66 nM

CCCN1CCCC2c3cc(O)ccc3CCC21 (racemic; 32) [listing 2 of 2 here]
ED50 (Rattus norvegicus [4]): inactive

CCCCN1CCCC2c3cc(O)ccc3CCC21 (racemic; 33)
IC50 (D(2) dopamine receptor [17]): 10400 nM
IC50 [3]: 35 nM

CCCN1CCCC2c3cc(O)ccc3CCC21 (stereo in doubt; form 1) [listing 1 of 2 here]
Accumulated counts (Rattus norvegicus [18]): 28
IC50 [3]: 520 nM

CCCN1CCCC2c3cc(O)ccc3CCC21 (stereo in doubt; form 1) [listing 2 of 2 here]
ED50 [12]: 0.25 µmol/kg

CCCN1CCCC2c3cc(O)ccc3CCC21 (stereo in doubt; form 2) [listing 1 of 2 here]
IC50 (D(2) dopamine receptor [1]): 25 nM
Accumulated counts (Rattus norvegicus [13]): 155
IC50 [3]: 21 nM

CCCN1CCCC2c3cc(O)ccc3CCC21 (stereo in doubt; form 2) [listing 2 of 2 here]
ED50 [12]: 0.004 µmol/kg

CCCN1CCC[C@@H](c2cccc(O)c2)C1 [PRECLAMOL]
Control [6]: 33%
Accumulated counts (Rattus norvegicus [19]): 12
